Data published in ChEMBL document CHEMBL1123419, “Synthesis and antiviral activity of sulfonamidobenzophenone oximes and sulfonamidobenzamides” (1986).
≈ marks a conversion by molar mass, not a printed value.

Legend:
Enterovirus [1] = test: Antiviral activity against rhinovirus 1A using plaque-inhibition assay; format: functional; conditions: read-out: ED50 (the source's name)
Summary of the method: (§1)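 Plaque reduction: confluent monolayers were infected with 100-200 PFU. Hela (Ohio) cells were used for rhinoviruses 10 and 1A and coxsackieviruses B4 and A9, CV-1 for poliovirus type 1 Mahoney, and LLC-MK2 for enterovirus 70. Cells were overlaid with 2.0% agar in MEM plus 4% FBS containing serial compound concentrations. Incubation was 37 °C for polio/coxsackie and 33 °C for rhino/enterovirus, with a neutral red (0.004%) second overlay. ED50 was taken from the dose-response curve.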

CV-1 [2] = test: Chemotherapeutic index in CV-1 cells (chemotherapeutic index=50% cytotoxic dose/50% effective dose).; format: functional, Cercopithecidae
Summary of the method: (§2)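 Index = 50% cytotoxic dose / 50% plaque-inhibition dose. For cytotoxicity, 200 cells/mL in suspension were mixed with 10% FBS MEM carrying serial compound dilutions and incubated 7 days at 37 °C under 5% CO2. Colonies were stained with 1% crystal violet and counted, and the 50% cytotoxic dose was read from the dose-response curve.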

Poliovirus 1 = test: microbe, parasite or virus in culture; format: functional; conditions: Enterovirus C; read-out: ED50 (the source's name)
Enterovirus [3] = test: Antiviral activity against rhinovirus 10 using plaque-inhibition assay; format: functional; conditions: read-out: ED50 (the source's name); summary of the method: as §1
HeLa [4] = test: Antiviral activity was measured against Hela cells injected with rhinovirus 1A; format: functional, Homo sapiens
Summary of the method: (§3)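 Rhinovirus spectrum in Hela cells: infected cultures were kept 3 days at 33 °C, stained with crystal violet and examined microscopically for cytopathic effect. The end point was 50% inhibition.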

HeLa [5] = test: Antiviral activity was measured against Hela cells injected with rhinovirus 10; format: functional, Homo sapiens; summary of the method: as §3
CV-1 [6] = test: Compound was evaluated for its failure of virucidal activity in poliovirus infected CV-1 cells at 50 ug/mL. virus titer 7.4*10e7 PFU/mL; format: functional, Cercopithecidae
HeLa [7] = test: Antiviral activity was measured against Hela cells injected with coxsackie virus type A9; format: functional, Homo sapiens; summary of the method: as §1
HeLa [8] = test: Antiviral activity was measured against Hela cells injected with coxsackie virus type B4; format: functional, Homo sapiens; summary of the method: as §1
HeLa [9] = test: Antiviral activity was measured against Hela cells injected with rhinovirus 19; format: functional, Homo sapiens; summary of the method: as §3
CV-1 [10] = test: Compound was evaluated for its failure of virucidal activity in poliovirus infected CV-1 cells at 0.5 ug/mL. virus titer 6.6*10e7 PFU/mL; format: functional, Cercopithecidae
HeLa [11] = test: Antiviral activity was measured against Hela cells injected with rhinovirus 26; format: functional, Homo sapiens; summary of the method: as §3
CV-1 [12] = test: Compound was evaluated for its failure of virucidal activity in poliovirus infected CV-1 cells at 5 ug/mL. virus titer 7.1*10e7 PFU/mL; format: functional, Cercopithecidae
CV-1 [13] = test: Compound was evaluated for chemotherapeutic index in CV-1 cells (chemotherapeutic index=50% cytotoxic dose/50% effective dose); format: functional, Cercopithecidae; summary of the method: as §2
LLC-MK2 = test: Antiviral activity was measured against LLC-MK2 cells injected with enterovirus 70; format: functional, Cercopithecidae; summary of the method: as §1
CV-1 [14] = test: Effect on time of addiction in poliovirus infected CV-1 cells treated with 1 ug/mL of compound at 1 h. virus titer 3.6*10e8; format: functional, Cercopithecidae
CV-1 [15] = test: Effect on time of addiction in poliovirus infected CV-1 cells treated with 1 ug/mL of compound at 0 h. virus titer 4.8*10e8; format: functional, Cercopithecidae
CV-1 [16] = test: Effect on time of addiction in poliovirus infected CV-1 cells treated with 1 ug/mL of compound at 2 h. virus titer 5.0*10e8; format: functional, Cercopithecidae
CV-1 [17] = test: Compound was evaluated for its failure of virucidal activity in poliovirus infected CV-1 cells at 0.5 ug/mL. virus titer 6.4*10e7 PFU/mL; format: functional, Cercopithecidae
CV-1 [18] = test: Compound was evaluated for its failure of virucidal activity in poliovirus infected CV-1 cells at 5 ug/mL. virus titer 7.6*10e7 PFU/mL; format: functional, Cercopithecidae
CV-1 [19] = test: Effect on time of addiction in poliovirus infected CV-1 cells treated with 1 ug/mL of compound at 4 h. virus titer 3.1*10e9; format: functional, Cercopithecidae
CV-1 [20] = test: Effect on time of addiction in poliovirus infected CV-1 cells treated with 1 ug/mL of compound at 5 h. virus titer 4.3*10e9; format: functional, Cercopithecidae
CV-1 [21] = test: Effect on time of addiction in poliovirus infected CV-1 cells treated with 1 ug/mL of compound at 3 h. virus titer 1.6*10e9; format: functional, Cercopithecidae

SMILES | EC50 (Enterovirus [1]) | Chemotherapeutic index (CV-1 [2]) | EC50 (Poliovirus 1) | EC50 (Enterovirus [3]) | further results
CC(C)c1ccc(NC(=O)c2ccc(NS(=O)(=O)N(C)C)cc2)cc1 | 0.1 µg/mL (≈ 0.277 µM) | 10 | 0.21 µg/mL (≈ 0.581 µM) |  | 
CCCCCc1ccc(NC(=O)c2ccc(NS(=O)(=O)N(C)C)cc2)cc1 | 0.51 µg/mL (≈ 1.31 µM) | 4 | 0.32 µg/mL (≈ 0.822 µM) |  | 
CCCCc1ccc(NC(=O)c2cccc(NS(=O)(=O)C(C)C)c2)cc1 |  |  | 0.42 µg/mL (≈ 1.12 µM) |  | 
CCCc1ccc(NC(=O)c2ccc(NS(=O)(=O)N(C)C)cc2)cc1 | 0.15 µg/mL (≈ 0.415 µM) | 6 | 0.16 µg/mL (≈ 0.443 µM) |  | 
CN(C)S(=O)(=O)Nc1ccc(C(=O)Nc2ccc(C(F)(F)F)cc2)cc1 | 0.17 µg/mL (≈ 0.439 µM) | 19 | 0.18 µg/mL (≈ 0.465 µM) |  | 
CN(C)S(=O)(=O)Nc1cccc(/C(=N/O)c2ccc(CO)cc2)c1 |  | 55 | 0.4 µg/mL (≈ 1.14 µM) | 0.37 µg/mL (≈ 1.06 µM) | 
CN(C)S(=O)(=O)Nc1ccc(C(=O)Nc2ccc(Br)cc2)cc1 | 0.26 µg/mL (≈ 0.653 µM) | 600 | 0.3 µg/mL (≈ 0.753 µM) |  | ED50 (HeLa [4]): 0.68 µg/mL (≈ 1.71 µM); ED50 (HeLa [5]): 0.42 µg/mL (≈ 1.05 µM); Inhibition (CV-1 [6]): 0%; ED50 (HeLa [7]): 5.2 µg/mL (≈ 13.1 µM); ED50 (HeLa [8]): 4 µg/mL (≈ 10 µM); ED50 (HeLa [9]): 0.6 µg/mL (≈ 1.51 µM); Inhibition (CV-1 [10]): 12%; ED50 (HeLa [11]): 0.68 µg/mL (≈ 1.71 µM); Inhibition (CV-1 [12]): 0%
CSc1ccc(/C(=N\O)c2cccc(NS(=O)(=O)N(C)C)c2)cc1 |  | 9 | 0.32 µg/mL (≈ 0.876 µM) | 0.26 µg/mL (≈ 0.711 µM) | 
CC(C)S(=O)(=O)Nc1cccc(/C(=N/O)c2ccc(CO)cc2)c1 |  |  |  | 0.39 µg/mL (≈ 1.12 µM) | 
COc1cccc(/C(=N\O)c2cccc(NS(=O)(=O)N(C)C)c2)c1 |  | 74 | 0.34 µg/mL (≈ 0.973 µM) | 0.41 µg/mL (≈ 1.17 µM) | 
Cc1ccc(NC(=O)c2ccc(NS(=O)(=O)N(C)C)cc2)cc1 | 0.38 µg/mL (≈ 1.14 µM) | 370 | 0.54 µg/mL (≈ 1.62 µM) |  | 
CN(C)S(=O)(=O)Nc1cccc(/C(=N/O)c2cccc(N)c2)c1 |  |  | 0.7 µg/mL (≈ 2.09 µM) |  | Chemotherapeutic index (CV-1 [13]): 66
CN(C)S(=O)(=O)Nc1cccc(/C(=N/O)c2ccc(Cl)cc2)c1 |  | 26 | 0.46 µg/mL (≈ 1.3 µM) | 0.53 µg/mL (≈ 1.5 µM) | 
COc1ccc(/C(=N\O)c2cccc(NS(=O)(=O)C(C)C)c2)cc1 |  | 32 | 0.36 µg/mL (≈ 1.03 µM) | 0.62 µg/mL (≈ 1.78 µM) | 
COc1ccc(/C(=N\O)c2cccc(NS(=O)(=O)N(C)C)c2)c(OC)c1 |  | 28 | 1 µg/mL (≈ 2.64 µM) | 0.89 µg/mL (≈ 2.35 µM) | 
CN(C)S(=O)(=O)Nc1cccc(C(=O)Nc2ccc(C#N)cc2)c1 |  |  | 5 µg/mL (≈ 14.5 µM) |  | 
CC(C)S(=O)(=O)Nc1cccc(C(=O)NCc2ccco2)c1 |  |  | > 50 µg/mL |  | 
CC(C)S(=O)(=O)Nc1cccc(C(=O)Nc2ccc(F)cc2)c1 |  |  | 4.2 µg/mL (≈ 12.5 µM) |  | 

SMILES | EC50 (Enterovirus [1]) | Chemotherapeutic index (CV-1 [2]) | EC50 (Poliovirus 1) | EC50 (Enterovirus [3]) | further results
COc1ccc(/C(=N/O)c2cccc(NS(=O)(=O)N(C)C)c2)c(OC)c1 |  | 1.8 | 19.5 µg/mL (≈ 51.4 µM) | 4 µg/mL (≈ 10.5 µM) | 
CCOc1ccc(/C(=N\O)c2cccc(NS(=O)(=O)N(C)C)c2)cc1 |  |  | 5.5 µg/mL (≈ 15.1 µM) |  | 
Cc1ccc(/C(=N\O)c2cccc(NS(=O)(=O)N(C)C)c2)cc1 |  | 86 | 0.44 µg/mL (≈ 1.32 µM) | 0.41 µg/mL (≈ 1.23 µM) | 
CCCCCCc1ccc(NC(=O)c2ccc(NS(=O)(=O)N(C)C)cc2)cc1 | 0.24 µg/mL (≈ 0.595 µM) | 11 | 0.16 µg/mL (≈ 0.396 µM) |  | 
COCc1ccc(/C(=N\O)c2cccc(NS(=O)(=O)N(C)C)c2)cc1 |  | 28 | 0.25 µg/mL (≈ 0.688 µM) | 0.36 µg/mL (≈ 0.991 µM) | 
COCc1ccc(/C(=N\O)c2cccc(NS(=O)(=O)C(C)C)c2)cc1 |  | 68 | 0.22 µg/mL (≈ 0.607 µM) | 0.98 µg/mL (≈ 2.7 µM) | 
CN(C)S(=O)(=O)Nc1ccc(C(=O)Nc2ccc(I)cc2)cc1 | 0.3 µg/mL (≈ 0.674 µM) | 5 | 0.3 µg/mL (≈ 0.674 µM) |  | 
CN(C)S(=O)(=O)Nc1cccc(/C(=N/O)c2ccccc2)c1 |  | 24 | 0.79 µg/mL (≈ 2.47 µM) | 0.54 µg/mL (≈ 1.69 µM) | 
CCc1ccc(NC(=O)c2ccc(NS(=O)(=O)N(C)C)cc2)cc1 | 0.2 µg/mL (≈ 0.576 µM) | 10 | 0.36 µg/mL (≈ 1.04 µM) |  | 
CN(C)S(=O)(=O)Nc1ccc(C(=O)Nc2ccc(Cl)cc2)cc1 | 0.32 µg/mL (≈ 0.904 µM) | 220 | 0.5 µg/mL (≈ 1.41 µM) |  | 
COc1ccc(/C(=N\O)c2cccc(NS(=O)(=O)N(C)C)c2)cc1 |  | 56 | 0.26 µg/mL (≈ 0.744 µM) | 0.29 µg/mL (≈ 0.83 µM) | ED50 (HeLa [4]): 0.29 µg/mL (≈ 0.83 µM); ED50 (HeLa [5]): 0.26 µg/mL (≈ 0.744 µM); ED50 (HeLa [8]): 0.64 µg/mL (≈ 1.83 µM); ED50 (HeLa [9]): 0.44 µg/mL (≈ 1.26 µM); ED50 (LLC-MK2): 0.75 µg/mL (≈ 2.15 µM)
CN(C)S(=O)(=O)Nc1ccc(C(=O)NCCCCc2ccccc2)cc1 | 0.13 µg/mL (≈ 0.346 µM) | 18 | 0.09 µg/mL (≈ 0.24 µM) |  | Inhibition (CV-1 [14]): 91.2%; ED50 (HeLa [4]): 0.12 µg/mL (≈ 0.32 µM); ED50 (HeLa [5]): 0.09 µg/mL (≈ 0.24 µM); Inhibition (CV-1 [6]): 0%; Inhibition (CV-1 [15]): 88.3%; ED50 (HeLa [7]): 0.4 µg/mL (≈ 1.07 µM); ED50 (HeLa [8]): 0.42 µg/mL (≈ 1.12 µM); ED50 (HeLa [9]): 0.12 µg/mL (≈ 0.32 µM); Inhibition (CV-1 [16]): 87.8%; ED50 (LLC-MK2): 0.7 µg/mL (≈ 1.86 µM); ED50 (HeLa [11]): 0.13 µg/mL (≈ 0.346 µM); Inhibition (CV-1 [17]): 10%; Inhibition (CV-1 [18]): 3%; Inhibition (CV-1 [19]): 24.4%; Inhibition (CV-1 [20]): 0%; Inhibition (CV-1 [21]): 61%
CC(C)Cc1ccc(NC(=O)c2ccc(NS(=O)(=O)N(C)C)cc2)cc1 | 0.13 µg/mL (≈ 0.346 µM) | 7 | 0.16 µg/mL (≈ 0.426 µM) |  | 
CN(C)S(=O)(=O)Nc1cccc(/C(=N/O)c2cccc(CO)c2)c1 |  | 20 | 0.5 µg/mL (≈ 1.43 µM) | 1.6 µg/mL (≈ 4.58 µM) | 
CC(C)S(=O)(=O)Nc1cccc(C(=O)Nc2cccc(Cl)c2)c1 |  |  | 1.5 µg/mL (≈ 4.25 µM) |  | 
COc1ccc(/C(=N/O)c2cccc(NS(=O)(=O)N(C)C)c2)cc1 |  | 3.4 | 7.6 µg/mL (≈ 21.8 µM) | 5.4 µg/mL (≈ 15.5 µM) | 
CC(C)S(=O)(=O)n1c(N)nc2ccc(/C(=N/O)c3ccccc3)cc21 [ENVIROXIME] |  |  | 0.032 µg/mL (≈ 0.0893 µM) | 0.024 µg/mL (≈ 0.067 µM) | 
CC(C)S(=O)(=O)n1c(N)nc2ccc(/C(=N\O)c3ccccc3)cc21 [ZINVIROXIME] |  | 61 | 0.14 µg/mL (≈ 0.391 µM) | 0.24 µg/mL (≈ 0.67 µM) | 
